Paper PMC2822702 (Biochimica et biophysica acta, 2009)

T1: Bid R187E (Mus musculus, UniProt P70444, R187E)
T1 sequence (P70444 1-195 R187E): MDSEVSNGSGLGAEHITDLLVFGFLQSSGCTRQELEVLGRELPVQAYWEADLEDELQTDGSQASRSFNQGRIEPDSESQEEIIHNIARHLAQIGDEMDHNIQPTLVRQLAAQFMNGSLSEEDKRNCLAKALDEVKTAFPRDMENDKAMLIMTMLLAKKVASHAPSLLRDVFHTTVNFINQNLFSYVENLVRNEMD

T2: Bid K157E (Mus musculus, UniProt P70444, K157E)
T2 sequence (P70444 1-195 K157E): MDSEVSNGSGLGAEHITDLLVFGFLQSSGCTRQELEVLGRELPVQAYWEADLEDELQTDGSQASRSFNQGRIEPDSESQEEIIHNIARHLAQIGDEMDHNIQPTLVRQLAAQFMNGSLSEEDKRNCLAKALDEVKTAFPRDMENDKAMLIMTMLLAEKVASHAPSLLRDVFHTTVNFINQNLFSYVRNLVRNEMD

T3: wt Bid (Mus musculus, UniProt P70444)
T3 sequence (P70444 1-195): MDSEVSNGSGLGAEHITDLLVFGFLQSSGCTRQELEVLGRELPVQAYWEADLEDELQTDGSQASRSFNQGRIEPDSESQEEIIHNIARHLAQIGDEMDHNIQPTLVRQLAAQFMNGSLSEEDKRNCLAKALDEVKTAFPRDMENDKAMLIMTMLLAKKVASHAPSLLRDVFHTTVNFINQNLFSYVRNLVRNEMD


Experiments:
mouse liver mitochondria = assay: Cell-free assay of cytochrome c release from isolated mitochondria; format: biochemical; conditions: for release of cytochrome c: 200 nM full-length recombinant Bid protein, no exogenous lysolipids, 15 min
How it was run: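 They were incubated 15 min at 22 °C with 200 nM recombinant full-length mouse Bid plus 2 μM LPC-C16 added from ethanol, then pelleted. Supernatant cytochrome c was immunoblotted and quantified by densitometry (n=3, t-test), with controls of 500 μM LPC-C16 and no Bid.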

Bid R187E = target: T1, Bid R187E; assay: ADIFAB fluorescence quenching; format: binding; conditions: recombinant mouse Bid R187E mutant, ADIFAB 0.2 μM, room temperature
How it was run: (§1)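 Recombinant N-terminal His6-tagged mouse Bid was expressed in E. coli BL21(DE3)pLysS and purified on a chelating affinity column. ADIFAB at 0.2 μM in 10 mM Tris pH 8.0, 0.15 M NaCl, 1 mM EGTA was run alone or with Bid at 22–24 °C. Lipid ligand was titrated with excitation at 390 nm and emission read at 410–610 nm. Kd was taken from Stern–Volmer (F0/F) slopes.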

Bid K157E = target: T2, Bid K157E; assay: ADIFAB fluorescence quenching; format: binding; conditions: recombinant mouse Bid K157E mutant, ADIFAB 0.2 μM, room temperature
How it was run: as §1

wt Bid = target: T3, wt Bid; assay: ADIFAB fluorescence quenching; format: binding; conditions: recombinant mouse wt Bid, ADIFAB 0.2 μM, room temperature
How it was run: as §1

[1] = system: FSK7 mouse mammary epithelial cells; assay: Anoikis of mammary epithelial cells expressing YFP-tagged Bid; format: cell-based; conditions: FL Bid YFP over-expressed, 5 h detached
How it was run: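 FSK7 cells were grown in DMEM/F-12 with 5 ng/ml EGF, 5 μg/ml insulin and 2% FCS at 37 °C, 5% CO₂. They were lipofected with C-terminal YFP-tagged full-length Bid or YFP alone. At 18 h post-transfection cells were detached onto polyHEMA for 5 h, cytospun, PFA-fixed and Hoechst-stained. Apoptosis was scored by nuclear morphology as mean ± SEM.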

Molecule | Kd (Bid R187E) [nM] | Kd (Bid K157E) [nM] | Kd (wt Bid) [nM] | release of cytochrome c (mouse liver mitochondria) | also measured
CCCCCCCCCCCCCCCC(=O)OC[C@@H](O)COP(=O)([O-])OCC[N+](C)(C)C [LPC-C16, 1-palmitoyl-LPC] | 5500 | ~4000 | ~4000 | – | enhancement of cytochrome c release (mouse liver mitochondria; 2 μM LPC-C16 with 200 nM K157E FL Bid): much stronger enhancement; increase in capacity of releasing cytochrome c (mouse liver mitochondria; 2 μM LPC-C16 with 200 nM R187E FL Bid): ~2 fold; increase in capacity of releasing cytochrome c (mouse liver mitochondria; 2 μM LPC-C16 with 200 nM wt FL Bid): ~2 fold
CCCCCCCC/C=C\CCCCCCCC(=O)OC[C@@H](O)COP(=O)(O)OCC(O)CO (stereo partly drawn) [LPG-C18, 1-oleyl-LPG] | 100 | 200 | 80 | – | –
monolysocardiolipin [MCL] | ~1400 | 1800 | 1300 | – | –
wt Bid: recombinant full-length wild type mouse Bid with N-terminal six-histidine tag (protein, UniProt P70444 1-195, looked up, full-length N-terminal His6 tag) MDSEVSNGSGLGAEHITDLLVFGFLQSSGCTRQELEVLGRELPVQAYWEADLEDELQTDGSQASRSFNQGRIEPDSESQEEIIHNIARHLAQIGDEMDHNIQPTLVRQLAAQFMNGSLSEEDKRNCLAKALDEVKTAFPRDMENDKAMLIMTMLLAKKVASHAPSLLRDVFHTTVNFINQNLFSYVRNLVRNEMD | – | – | – | some release of cytochrome c | –
R187E Bid: recombinant mouse Bid, arginine 187 replaced by glutamic acid (protein, UniProt P70444 1-195, looked up, variant R187E) BH3-interacting domain death …: MDSEVSNGSGLGAEHITDLLVFGFLQSSGCTRQELEVLGRELPVQAYWEADLEDELQTDGSQASRSFNQGRIEPDSESQEEIIHNIARHLAQIGDEMDHNIQPTLVRQLAAQFMNGSLSEEDKRNCLAKALDEVKTAFPRDMENDKAMLIMTMLLAKKVASHAPSLLRDVFHTTVNFINQNLFSYVENLVRNEMD | – | – | – | some release of cytochrome c | –
K157E Bid: recombinant mouse Bid, lysine 157 replaced by glutamic acid (protein, UniProt P70444 1-195, looked up, variant K157E) BH3-interacting domain death …: MDSEVSNGSGLGAEHITDLLVFGFLQSSGCTRQELEVLGRELPVQAYWEADLEDELQTDGSQASRSFNQGRIEPDSESQEEIIHNIARHLAQIGDEMDHNIQPTLVRQLAAQFMNGSLSEEDKRNCLAKALDEVKTAFPRDMENDKAMLIMTMLLAEKVASHAPSLLRDVFHTTVNFINQNLFSYVRNLVRNEMD | – | – | – | did not release cytochrome c | –
wt Bid YFP: C-terminal YFP-tagged full-length wild type mouse Bid expressed by transfection (protein, UniProt P70444 1-195, looked up, full-length C-terminal YFP tag) MDSEVSNGSGLGAEHITDLLVFGFLQSSGCTRQELEVLGRELPVQAYWEADLEDELQTDGSQASRSFNQGRIEPDSESQEEIIHNIARHLAQIGDEMDHNIQPTLVRQLAAQFMNGSLSEEDKRNCLAKALDEVKTAFPRDMENDKAMLIMTMLLAKKVASHAPSLLRDVFHTTVNFINQNLFSYVRNLVRNEMD | – | – | – | – | apoptosis (cell death) after detachment ([1]; nuclear morphology): around 85%
R187E Bid YFP: C-terminal YFP-tagged full-length mouse Bid R187E expressed by transfection (protein, UniProt P70444 1-195, looked up, variant R187E, full-length C-terminal YFP tag) MDSEVSNGSGLGAEHITDLLVFGFLQSSGCTRQELEVLGRELPVQAYWEADLEDELQTDGSQASRSFNQGRIEPDSESQEEIIHNIARHLAQIGDEMDHNIQPTLVRQLAAQFMNGSLSEEDKRNCLAKALDEVKTAFPRDMENDKAMLIMTMLLAKKVASHAPSLLRDVFHTTVNFINQNLFSYVENLVRNEMD | – | – | – | – | sensitisation to anoikis compared with wt Bid [1]: no difference
K157E Bid YFP: C-terminal YFP-tagged full-length mouse Bid K157E expressed by transfection (protein, UniProt P70444 1-195, looked up, variant K157E, full-length C-terminal YFP fusion) MDSEVSNGSGLGAEHITDLLVFGFLQSSGCTRQELEVLGRELPVQAYWEADLEDELQTDGSQASRSFNQGRIEPDSESQEEIIHNIARHLAQIGDEMDHNIQPTLVRQLAAQFMNGSLSEEDKRNCLAKALDEVKTAFPRDMENDKAMLIMTMLLAEKVASHAPSLLRDVFHTTVNFINQNLFSYVRNLVRNEMD | – | – | – | – | sensitisation to anoikis compared with wt Bid [1]: no difference
